GRIN3A LBD mod: NR3A (human) ligand-binding domain modulation; NR3A LBD differential scanning fluorimetry, Tm shift; 0% = protein alone, 100% = glycine-bound protein; Tm shift relative to glycine control, % at 25 µM; actives 2.5% (n = 340,000); AID 1259313;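 active = melting temperature shift of at least 10% of the positive control shift, at one fixed dose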
FAS-TE inh: blocks the thioesterase domain of human fatty acid synthase. P49327. recombinant FAS-TE, OMFH fluorogenic substrate, fluorescence endpoint. actives 0.67% (n = 360,000). inhibition, % at 15 µM. AID 602261;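 active = compounds whose normalised, plate-corrected inhibition of enzyme fluorescence in the single-dose primary screen is 50% or more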
Cardio protect: modulators protecting cardiomyocytes from myocardial damage; H9c2 cardiomyocytes, H2O2 injury protection, ATPLite, 2 h; protection from H2O2 cell death, % at 20 µM; actives 0.63% (n = 360,000); AID 588492;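 active = compounds giving at least 50% protection of heart cells from peroxide-induced death in the single-dose screen, raw or plate-pattern-corrected value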
Arr AP2 block: human beta-arrestin and AP2 interaction inhibition; actives 0.31% (n = 340,000); FITC-arrestin peptide / GST-AP2 beads, flow cytometry; AP2 beta2 appendage carries R879A mutation; inhibition, % at 10 µM;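 active = inhibition above a set limit, near 3 SD of compounds lacking own fluorescence, cut at about 54% in these data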
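System: GST-AP2 R879A bound to glutathione beads, E. coli-expressed. Also added: 50 nM FITC-arrestin peptide. Schedule: compound with beads 12 min RT, then probe 1 h RT. Signal: bead flow cytometry, FITC channel. Read-out basis: percent response.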
SENP1 FRET inh: blocks the human SENP1 SUMO protease catalytic domain. Q9P0U3. recombinant SENP1 catalytic domain, CyPet-SUMO1-YPet FRET cleavage. inhibition, % at 10 µM. actives 0.21% (n = 360,000);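 active = inhibition at least 30% at 10 µM, raw YFP signal under a set limit, fluorescence ratio 0.5 to 1.5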
Target sequence (Q9P0U3 419-644 limits assumed): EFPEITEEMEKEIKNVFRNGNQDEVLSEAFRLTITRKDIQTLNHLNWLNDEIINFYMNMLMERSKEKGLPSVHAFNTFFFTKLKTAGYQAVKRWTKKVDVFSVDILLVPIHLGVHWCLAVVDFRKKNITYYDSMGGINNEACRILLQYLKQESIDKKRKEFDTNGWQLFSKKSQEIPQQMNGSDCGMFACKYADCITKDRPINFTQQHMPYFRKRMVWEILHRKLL
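Material: hSENP1 catalytic domain, recombinant; medium: Tris pH 8 with BME, BSA, NP40 and catalase; compound: single concentration of 10 µM compound, 0.5% DMSO final; technique: FRET read of cyan and yellow fluorescence; timing: 50 min enzyme reaction, room temperature, light-protected; reagent: SFCypet-SUMO1-SFYpet substrate at 25 nM; control set: no-enzyme low, enzyme-DMSO high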
iPSC survival up: enhancers of human iPSC single-cell survival | survival enhancement, % at 20 µM | actives 0.044% (n = 360,000) | hiPSC single-cell survival, ATPlite luminescence; 100% = ROCK inhibitor wells, 0% = DMSO; in the data active = survival enhancement above about 18%;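 also: cells exposed to compounds for 16 hours before the ATP read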
Of the large screens only hits and unclear results are named; the others gave an inactive call. Compounds with a hit are over-represented: about 4% of the library has one in this group of screens.

CC1=CC(Cc2ccccc2)N(C)C(C(N)=O)C1 (stereo not drawn)	none (no result: GRIN3A LBD mod, Arr AP2 block)
O=S(=O)(Nc1nc2ccccc2nc1Nc1ccc(N2CCOCC2)cc1)c1cc(Cl)ccc1Cl	GRIN3A LBD mod 19.9
Cc1cccc(NC(c2ccc(C)s2)c2ccc3ccc(C)nc3c2O)n1 (stereo not drawn)	Cardio protect 90.7
O=C(COc1ccccc1)NC(=S)Nc1cccc2c(O)cccc12	none (no result: GRIN3A LBD mod, Arr AP2 block)
O=C(COC(=O)Cc1c(Cl)cccc1Cl)Nc1ccccc1-c1ccccc1	none
Cc1ccc(S(=O)(=O)N2C[C@H]3C(=O)C[C@@H](c4ccc(Cl)cc4)N(S(=O)(=O)c4ccc(C)cc4)[C@H]3C[C@H]2c2ccccc2)cc1	none (no result: GRIN3A LBD mod, Arr AP2 block)
C=CCn1c(=NC(=O)c2cc(-c3cccs3)nc3ccccc23)sc2cc(S(N)(=O)=O)ccc21	GRIN3A LBD mod 28
O=C(Nc1ccc(Cl)cc1)c1ccc(S(=O)(=O)N2CCOCC2)cc1	GRIN3A LBD mod 14.5
Cc1ccc(OC(=O)NC2CCS(=O)(=O)C2)cc1C (stereo not drawn)	GRIN3A LBD mod 11.0
CC(=O)Nc1ccc(S(=O)(=O)NC2=C(N3CCN(c4ccc(F)cc4)CC3)C(=O)c3ccccc3C2=O)cc1	GRIN3A LBD mod 16
COc1ccc(OCCOC(=O)CNC(=O)c2ccc(F)cc2)cc1	none (no result: GRIN3A LBD mod, Arr AP2 block)
CC(C)n1nnnc1C1c2ccccc2C(=O)N1Cc1cccnc1 (stereo not drawn)	none (no result: GRIN3A LBD mod, Cardio protect, Arr AP2 block)
O=C(N/C(=C/c1cccc(Br)c1)c1nc(=S)[nH][nH]1)c1ccccc1	GRIN3A LBD mod 22.1
c1ccc(-c2csc(-c3ccncc3)n2)cc1	none
Cc1cc(NS(=O)(=O)c2ccc(NC(=O)c3c(F)c(F)c(F)c(F)c3F)cc2)nc(C)n1	none
Cc1ccccc1N=C/C=C1/C=C(c2ccccc2)OC(C)(C)O1	none
CCc1nc2c(OCc3ccc(Cl)cc3)cccn2c1N(C)C(=O)c1ccc(C)cc1	none (no result: GRIN3A LBD mod, Arr AP2 block)
Cc1ccc2nc(CSc3nc(C)ccc3C#N)[nH]c2c1	GRIN3A LBD mod 29
CC(C)(C)OC(=O)CNC(=O)c1[nH]cnc1C(=O)Nc1ccc(CNC(=O)OC(C)(C)C)cc1	Cardio protect 87
CCCCc1ccc(NC(=S)NCCc2ccc(F)cc2)cc1	none
COCCNC(=O)/C(C#N)=C1\N=C(NC(=O)c2cccs2)c2ccccc21	none
Cc1ccc(-c2c(C(=O)Nc3ccccc3C)c(C)[nH]c(=S)c2C#N)o1	none
CC(C)(C)OC(=O)NCCCC[C@H](NC(=O)c1nc[nH]c1C(=O)N[C@@H](CCCCNC(=O)OC(C)(C)C)C(=O)OC(C)(C)C)C(=O)OC(C)(C)C	none
CC(C)(C)C(=O)NC(NC(=S)Nc1sc2c(c1C#N)CCCC2)C(Cl)(Cl)Cl (stereo not drawn)	GRIN3A LBD mod 16
CC1(C(=O)Nc2cccc(C#N)c2)CCN1C(=O)Cc1ccc(-c2ccccc2)cc1 (stereo not drawn)	none (no result: GRIN3A LBD mod, Arr AP2 block)
Oc1ccc(/C=N/Nc2nc(N3CCCCCC3)nc(N3CCCCCC3)n2)c(O)c1	GRIN3A LBD mod 15
O=C(CN1c2ccccc2Sc2ccccc21)NNC(=O)Nc1cccc(Cl)c1	GRIN3A LBD mod 18
Oc1ccc(-c2nc3ccccc3s2)c(O)c1	GRIN3A LBD mod 38.9
O=C(NC1CCCC1)C1C(c2ccc(C(F)(F)F)cc2)=Nc2ccccc2N1C(=O)c1cccc2ccccc12 (stereo not drawn)	none (no result: GRIN3A LBD mod, FAS-TE inh, Cardio protect, Arr AP2 block, iPSC survival up)
COc1ccc(N2CC(C(=O)NCc3ccccc3)CC2=O)cc1 (stereo not drawn)	none
Cc1ccc2nc(-c3sc4nc(C)ccc4c3N)[nH]c2c1	GRIN3A LBD mod 25
CCOC(=O)/C(=N\Nc1cccc(Cl)c1)Sc1nnc(-c2ccc(OC)cc2)n1C	GRIN3A LBD mod 13.2
O=C(NC1CCN(Cc2ccccc2)CC1)c1ccc(CS(=O)c2ccccc2Cl)o1 (stereo not drawn)	none (no result: GRIN3A LBD mod, Arr AP2 block)
COc1cc2c(c(OC)c1CC=C(C)C)C[C@H](c1ccc(O)cc1O)CO2	GRIN3A LBD mod 19
N#CCC(=O)N/N=C/c1cc(Br)ccc1OCc1cccc2ccccc12	GRIN3A LBD mod 20.0
COc1cccc(CN2CCN(C(=O)c3cc(-c4cccnc4)nc4ccc(C)cc34)CC2)c1	Cardio protect 49.8
CC(O)(c1cccnc1)c1nc(-c2ccc(S(C)(=O)=O)cc2)cs1 (stereo not drawn)	none (no result: GRIN3A LBD mod, Arr AP2 block)
O=c1[nH]c(SCc2n[nH]c(=S)n2-c2ccccc2)nc2sc3c(c12)CCC3	Cardio protect 62
CCC(C(=O)N1CCN(Cc2ccc3c(c2)OCO3)CC1)n1nnc2ccccc2c1=O (stereo not drawn)	none (no result: GRIN3A LBD mod, Arr AP2 block)
CSc1cccc(NC(N)=O)c1	none
COc1cccc(NC(=O)CN(C)C(=O)CN2C(=O)NC3(CCCC3)C2=O)c1	GRIN3A LBD mod 14
O=C(/C=C\c1cn(-c2ccccc2)nc1-c1ccccc1)Nc1nccs1	GRIN3A LBD mod 28
O=C(NCc1ccc2c(c1)OCO2)C(=O)NCC1OCCCN1S(=O)(=O)c1cc(F)ccc1F (stereo not drawn)	GRIN3A LBD mod 13
Cc1cccc(C(=O)Oc2ccc(/C=N/NC(=O)c3ccccc3O)cc2)c1	GRIN3A LBD mod 19.4
CCN(C[C@H]1N[C@@](Cc2ccccc2)(C(=O)OC)[C@H]2C(=O)N(Cc3ccccc3)C(=O)[C@@H]12)C(=O)Nc1ccc(F)cc1	none
C[C@@H]1CN([C@@H](C)CO)S(=O)(=O)c2ccc(-c3ccccc3)cc2O[C@@H]1CN(C)Cc1ccccc1C(=O)O	none (no result: GRIN3A LBD mod, Arr AP2 block)
COc1ccc(OC)c(S(=O)(=O)N/N=C\c2c[nH]c3ccccc23)c1	GRIN3A LBD mod 32
COc1ccc(CN(C)CCCn2cnc3c(SC)ncnc32)cc1OC	none (no result: GRIN3A LBD mod, Arr AP2 block)
CC1=C(CC[C@@H](C)CO)OC2CC3C4CCC5CC(O)CCC5(C)C4CC(=O)C3(C)C12 (stereo partly drawn)	Cardio protect 50
COc1ccc(C2/C=C\CN(S(=O)(=O)c3cccc4cccnc34)CC(=O)N2Cc2ccc(F)cc2)cc1 (stereo not drawn)	Cardio protect 50
COc1ccccc1S(=O)(=O)N(C)C[C@@H]1OCc2cn(nn2)CCCC(=O)N([C@@H](C)CO)C[C@H]1C	none (no result: GRIN3A LBD mod, Arr AP2 block)
CN(C)CCCNC(=O)c1ccc(-c2nc(-c3ccc(Cl)cc3)cs2)cc1	none
COc1ccc(CC(=O)N(Cc2ccccc2)c2ccccc2)cc1S(=O)(=O)N1CCOCC1	Cardio protect 69
Cc1noc(C)c1COC(=O)COc1ccc2c(C)cc(=O)oc2c1	Cardio protect 60
Cc1ccc(C(=O)N/N=C/c2cc(C)n(-c3ccc(Br)cc3)c2C)cc1[N+](=O)[O-]	GRIN3A LBD mod 14
O=C1[C@H]2[C@H](C=CC[C@H]2C(=O)N2CCOCC2)CCN1Cc1ccc(Cl)c(Cl)c1	none (no result: FAS-TE inh, Cardio protect, Arr AP2 block, SENP1 FRET inh, iPSC survival up)
CN(C1=C(NC(=O)c2ccccc2)C(=O)c2ccccc2C1=O)C1CCS(=O)(=O)C1 (stereo not drawn)	none (no result: GRIN3A LBD mod)
